In the library only some 0.86% were active in any assay of this set; here they are far more common.
Rtt109 HAT inh: inhibitors of C. albicans Rtt109/Vps75 HAT, primary screen, biochemical, ThioGlo CoA-SH fluorescence, plate reader | Histone acetyltransferase RTT109 (Candida albicans (strain SC5314 / ATCC MYA-2876)), … | purified Rtt109/Vps75, 4 h | inhibition, % at 34.9 µM | 330,000 compounds, 0.16% hits | AID 540336, 2011;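 active means inhibition of at least 50% in every replicate; inconclusive means best replicate reaches 50% inhibition but some replicates fall short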
miR122 inh: miR-122 Renilla sensor signal increase in Huh7, primary screen, miR-122 inhibitor project, cell-based, single point, plate reader. activation (reporter increase), % at 12.5 µM. Huh7 miR-122 Renilla luciferase sensor, 48 h; neutral wells = 0, positive control = 100. 340,000 compounds, 0.3% hits. AID 602342, 2012;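 active means mean replicate activation score at least 90 and every replicate individually at or above 90; inconclusive means only one of the two criteria met; inactive means neither criterion met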;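 further: higher luciferase means less miR-122 activity so hits act as miR-122 inhibitors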
ERAP1 HTS inh: human ERAP1 aminopeptidase inhibitors, primary screen, biochemical, single point, plate reader; recombinant ERAP1, Leu-AMC fluorescence, 60 min; inhibition, % at 10.7 µM; 340,000 compounds, 0.15% hits; AID 652197, 2013;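 active means mean replicate inhibition of at least 30%, or all replicates individually reaching that 30% level; inactive means mean below 30% and not every replicate reaching it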;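 further: 0% = neutral control wells and 100% = L-leucinethiol positive control wells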
MLL AF4-AF9 inh: inhibitors of AF4 peptide binding to AF9, primary screen, biochemical, AlphaScreen, biotin-AF4 peptide, FLAG-AF9, single point | Protein AF-9 (Homo sapiens), P42568 | inhibition, % at 10 µM | 350,000 compounds, 0.47% hits;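 active means every replicate reaching a set inhibition limit, whatever the replicate mean, cut at about 25% in these data; inconclusive means mean inhibition reaches that limit but some replicates miss it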;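 further: 0% = plate neutral control median and 100% = total signal loss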
Target sequence (P42568 whole entry, looked up): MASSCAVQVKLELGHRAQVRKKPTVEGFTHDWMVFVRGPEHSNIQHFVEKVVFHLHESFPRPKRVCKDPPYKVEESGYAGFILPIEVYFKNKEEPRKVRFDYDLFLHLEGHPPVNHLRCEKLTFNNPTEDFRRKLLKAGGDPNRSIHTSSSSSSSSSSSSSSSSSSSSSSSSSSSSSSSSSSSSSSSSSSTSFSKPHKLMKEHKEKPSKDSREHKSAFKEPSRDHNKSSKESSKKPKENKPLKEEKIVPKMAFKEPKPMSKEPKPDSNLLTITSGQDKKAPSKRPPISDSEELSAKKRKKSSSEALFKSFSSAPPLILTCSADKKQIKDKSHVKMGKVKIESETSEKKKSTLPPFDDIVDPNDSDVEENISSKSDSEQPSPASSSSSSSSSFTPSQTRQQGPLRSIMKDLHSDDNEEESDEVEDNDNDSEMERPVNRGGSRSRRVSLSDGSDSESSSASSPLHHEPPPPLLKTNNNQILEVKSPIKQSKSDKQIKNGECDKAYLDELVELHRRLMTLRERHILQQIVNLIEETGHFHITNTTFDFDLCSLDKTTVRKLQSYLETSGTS
S100A4 inh HTS: inhibitors of S100A4-myosin IIA peptide binding, primary screen, biochemical, fluorescence polarization, TAMRA-MyoIIA peptide; Protein S100-A4 (Homo sapiens), P26447; inhibition, % at 10.7 µM; 360,000 compounds, 0.14% hits; AID 652163, 2013;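 active means mean inhibition of at least 70% across replicates, with every replicate also reaching that level; inconclusive means mean inhibition reaches 70% but some replicates fall short; inactive means mean inhibition below 70%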
Target sequence (P26447 whole entry, looked up): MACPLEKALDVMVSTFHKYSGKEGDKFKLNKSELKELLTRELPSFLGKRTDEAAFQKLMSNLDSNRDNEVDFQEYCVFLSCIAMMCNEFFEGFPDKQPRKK
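Material: S100A4 monomer protein | Medium: HEPES pH 7.2 with CaCl2, KCl, NaCl, DTT, Triton | Reagent: Labelled myosin peptide probe, 5 nM | Doses: One dose per compound | Times: 5 min incubation before reading | Benchmarks: Neutral control DMSO, positive control TFP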
The depositor's hits bear a star; ? = inconclusive; . = no result given; ! = not confirmed by another sample; [ ] = remark or other dose.

SMILES	Rtt109 HAT inh	miR122 inh	ERAP1 HTS inh	MLL AF4-AF9 inh	S100A4 inh HTS
COc1cccc(-c2ccc3c(c2)[C@@H]2[C@@H](CCN2C(=O)C2CCC2)[C@H](CO)N3)c1	.	-7[16.7 µM]	.	.	.
CCOc1ccccc1CN(Cc1ccco1)S(=O)(=O)c1ccc(-n2cnnn2)c(OC)c1	-3	138*	-2	.	32
Oc1c(CNc2ccccc2)cc(COCc2ccccc2)c2cccnc12	-6	-10	-2	68*	2
CCCNC(=O)N1CC2(CN(Cc3cccc(OC)c3)C2)c2c([nH]c3cc(OC)ccc23)[C@H]1CO	.	.	1	36*	11
COCCCn1c(=O)/c(=C\c2ccccc2OC(F)F)s/c1=C(/C#N)C(N)=O	-5	167*	2	-2	-11
CN/S(=N/S(=O)(=O)c1ccccc1)c1ccc(C)cc1 (stereo unspecified)	-1	-3	.	.	.
C[C@H]1CN([C@@H](C)CO)C(=O)c2cccc(NS(=O)(=O)c3cccs3)c2O[C@@H]1CN(C)CC1CC1	.	0[16.7 µM]	-2	0	2
O=C(C[C@@H]1CC[C@H]2[C@@H](COC[C@H](O)CN2CC2CCOCC2)O1)NCC1CC1	.	3[16.7 µM]	-1	1	1
CCCCCCCCCCCCCCCC(O)C[N+](C)(C)CCO (stereo unspecified)	16	.	50*	3	-11
Cc1ccc(S(=O)(=O)N(C)C[C@@H]2Oc3c(NC(=O)C4CCCCC4)cccc3C(=O)N([C@@H](C)CO)C[C@@H]2C)cc1	.	-1[16.7 µM]	-5	-10	6
Clc1ccc(-n2nnc(-c3nccs3)n2)cc1Cl	4	.	13	-2	-4
Cc1cc(C)n2nc(C(=O)N3CCN(c4ccc([N+](=O)[O-])cc4)CC3)nc2n1	14	-4	41*	1	9
COc1ccccc1CNS(=O)(=O)c1cc(-c2cc(C)no2)ccc1C(C)C	-2	107*	-3	-1	4
C[C@H](CO)N1C[C@H](C)[C@@H](CN(C)Cc2ccc(C(=O)O)cc2)Oc2ccc(NC(=O)NC3CCCCC3)cc2C1=O	.	1[16.7 µM]	-3	-2	5
CCCNC(=O)N1CC2(C1)CN(Cc1cccc(F)c1)[C@H](CO)c1[nH]c3cc(OC)ccc3c12	.	.	.	11	.
COc1ccc(OC)c(CN2CCN(C(=O)c3ccc(C)c(S(=O)(=O)Nc4ccccc4OC)c3)CC2)c1	5	-11	0	33*	-2
Oc1ccc(/C=C/c2ccc3cccc(O)c3n2)cc1Br	-11	66	0	26*	2
C[C@@H]1CN([C@H](C)CO)C(=O)c2cc(/C=C/c3ccccc3)cnc2O[C@@H]1CN(C)S(=O)(=O)c1cccs1	.	.	-2	6	-2
CC1(C)c2ccccc2N2CC(=O)N(CC(N)=O)C21C (stereo unspecified)	41	2	.	0	118*
C[C@H]1CN([C@@H](C)CO)C(=O)c2cc(C#Cc3ccncc3)cnc2O[C@@H]1CN(C)CC1CCOCC1	.	-4[16.7 µM]	1	-7	-4
Cc1ccnc(NC(=O)c2cccc(S(=O)(=O)N3CCOCC3)c2)c1	-4	3	3	0	0
C[C@H](CO)N1C[C@H](C)[C@@H](CN(C)S(=O)(=O)c2cccs2)OCCCC[C@H](C)Oc2ccc(NC(=O)Nc3cccc4ccccc34)cc2C1=O	.	-9[16.7 µM]	.	.	.
CCC(=O)N(C)C[C@@H]1Oc2ncc(-c3ccccc3F)cc2C(=O)N([C@H](C)CO)C[C@@H]1C	.	27[16.7 µM]	-2	-1	-3
O=C(/C=C/c1ccccc1Cl)Nc1ccc2c(c1)C(=O)NC2=O	5	8	.	-5	4
Cc1cc(C)c(C)c(S(=O)(=O)NCc2ccncc2)c1C	3	122*	0	0	-4
SMILES	Rtt109 HAT inh	miR122 inh	ERAP1 HTS inh	MLL AF4-AF9 inh	S100A4 inh HTS
C[C@@H]1CCCCO[C@H](CN(C)S(=O)(=O)c2ccccc2)[C@@H](C)CN([C@@H](C)CO)C(=O)c2cc(NC(=O)Nc3cccc4ccccc34)ccc2O1	.	0[16.7 µM]	-4	-9	-4
C[C@H](CO)N1C[C@H](C)[C@@H](CN(C)Cc2ccc(Cl)c(Cl)c2)Oc2c(NC(=O)c3ccncc3)cccc2C1=O	-27	106*![16.7 µM]	-3	9	5
COc1ccc2sc(N(CCN(C)C)C(=O)/C=C/c3cccs3)nc2c1	-1	.	12	33*	-3
C[C@H](CO)N1C[C@H](C)[C@H](CN(C)Cc2ccccc2)Oc2ccc(N(C)C)cc2CC1=O	.	1[16.7 µM]	1	2	9
COc1ccc(C2N(c3ccc(Cl)cc3)N=C(C(C)=O)N(C)N2C(C)=O)cc1 (stereo unspecified)	1	.	-4	28*	4
CCC(=O)N1[C@H](CO)[C@H](c2ccc(C3=CCCCC3)cc2)[C@H]1CNC1CCCC1	.	.	-2	5	-4
O=C(O)CCNc1cc(N2CCN(C(=O)c3ccco3)CC2)c2noc3c2c1C(=O)c1ccccc1-3	13	-5	19	56*	-42
COc1ccc2c3c(n(C)c2c1)[C@@H](CO)N(Cc1ccc(F)cc1)CC31CN(CC2CC2)C1	.	.	3	6	5
O=C(Nc1ccccn1)c1cccc(S(=O)(=O)N2CCOCC2)c1	3	160*	.	.	.
CN1CCN(S(=O)(=O)c2ccc(NC(=O)Cc3cccs3)cc2)CC1	7	8	1	7	12
O=C(c1ccncc1)N1CC(=O)N2[C@H](C1)[C@@H](c1ccc(/C=C/c3ccccc3)cc1)[C@@H]2CO	.	.	1	8	-17
C[C@H](CO)N1C[C@H](C)[C@@H](CN(C)CC2CCCCC2)Oc2c(NC(=O)c3ccncc3)cccc2C1=O	.	127*[16.7 µM]	2	6	3
O=C(C[C@H]1C[C@H]2c3cc(NC(=O)NC4CCCC4)ccc3O[C@H]2[C@H](CO)O1)NCc1ccc(Cl)cc1	.	12[16.7 µM]	-1	-1	1
Cc1ccc(S(=O)(=O)N(C)C[C@@H]2OCCCC[C@@H](C)Oc3ccc(NS(C)(=O)=O)cc3C(=O)N([C@@H](C)CO)C[C@@H]2C)cc1	.	17[16.7 µM]	2	0	88*
CO[C@@H]1CN(C)C(=O)c2cc(NC(C)=O)ccc2OC[C@H](C)N(Cc2cncnc2)C[C@H]1C	.	.	-1	-4	76*
Cc1sc2ncn(CC(=O)N(CC(=O)NC3CCCC3)Cc3cccs3)c(=O)c2c1C	-2	123*	-7	-42	-7
Cc1ccc(S(=O)(=O)Nc2ccc3c(c2)C(=O)N([C@@H](C)CO)C[C@@H](C)[C@H](CN(C)Cc2ccncc2)OCCCC[C@@H](C)O3)cc1	.	-7[16.7 µM]	-3	-2	5
C[C@@H]1CN([C@H](C)CO)C(=O)Cc2cc(NC(=O)Nc3cccc4ccccc34)ccc2O[C@H]1CN(C)Cc1ccc(C(=O)O)cc1	.	-3[16.7 µM]	-15	-2	5
Cc1ccc(-c2nc(CSCC(=O)NCCCN3CCOCC3)c(C)o2)cc1	-6	-13	.	.	.
C[C@@H]1CN([C@H](C)CO)C(=O)c2cc(NS(=O)(=O)c3cn(C)cn3)ccc2O[C@H]1CN(C)CC1CCCCC1	.	0[16.7 µM]	0	-2	3
CN(C)c1ccc(C=c2c3cc([N+](=O)[O-])ccc3n3c2cc(-c2ccccc2)[n+]3C)cc1	6	-9	0	55*	98*
CCCc1cn(CC[C@@H]2CC[C@H](NC(=O)C3CCCC3)[C@H](CO)O2)nn1	.	-2[16.7 µM]	1	-3	116*
Cc1ccc(CNC(=O)C2CCCC2)cc1	-3	-2	-1	0	-6
